Calls of active or inactive are those of the source. No cut-off for these calls is given here.
Assays:
PANC-1 = test: Cytotoxicity against human PANC1 cells assessed as cell viability after 3 hrs by WST-8 cells; type: functional
Procedure, shortened: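 PANC-1 cells, 2 × 10⁴/well, grown 24 h in DMEM at 37 °C in 5% CO₂. Cells were PBS-washed and then exposed 24 h to serial dilutions in nutrient-deprived medium or in normal DMEM. After a PBS wash, WST-8 in DMEM was added for 3 h and A450 was read. Viability was taken against blank and control from the mean of three wells. PC50 is the concentration killing 50% of cells preferentially in NDM.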

Mus musculus [1] = species on record: Mus musculus; test: Toxicity in human Capan1 cells injected BALB/cAJcl-nu-nu mouse assessed as behavior at 50 ug for 6 days in a week upto 28th days treatment started on 15th day tumor injection; type: organism-based; settings: capan-1, 144 h
Procedure, shortened: (§1)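 Female BALB/cAJcl-nu/nu mice, five weeks old, injected s.c. on the right back with 5 × 10⁶ CAPAN-1 cells in DMEM. At two weeks, mice with tumors around 5 mm were randomized to treatment or vehicle groups. Drug was given from a DMSO stock (10 mg/mL) diluted in saline, 0.2 mL i.p., 6 days/week for 4 weeks. Body weight and tumor size were taken weekly. Tumors were weighed wet at the end.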

Mus musculus [2] = species on record: Mus musculus; test: Toxicity in human Capan1 cells injected BALB/cAJcl-nu-nu mouse assessed as body weight at 50 ug for 6 days in a week upto 28th days treatment started on 15th day tumor injection; type: organism-based; settings: capan-1, 144 h; procedure, shortened: as §1
CAPAN-1 = test: Antitumor activity against human Capan1 cells injected into BALB/cAJcl-nu-nu mouse assessed as reduction in tumor weight at 50 ug for 6 days in a week upto 28th days treatment started on 15th day tumor injection; type: functional; procedure, shortened: as §1

| SMILES | PC50 (PANC-1) [µM] | other results |
| --- | --- | --- |
| CCOc1ccc(C[C@H]2COC(=O)[C@@H]2Cc2ccc(O)c(OC)c2)cc1OCC | 4.85 | – |
| CCCOc1cc(C[C@H]2C(=O)OC[C@@H]2Cc2ccc(OC)c(OC)c2)ccc1O | 3.74 | – |
| COc1cc(C[C@H]2C(=O)OC[C@@H]2Cc2ccc(OC)c(OC)c2)ccc1O [ARCTIGENIN] | 0.8 | Activity (Mus musculus [1]): Non-toxic; Activity (Mus musculus [2]): Non-toxic; inhibition (CAPAN-1): Active |
| CCCCCCOc1cc(C[C@H]2C(=O)OC[C@@H]2Cc2ccc(OC)c(OC)c2)ccc1O | 3.89 | – |
| CCOc1cc(C[C@H]2C(=O)OC[C@@H]2Cc2ccc(OC)c(OC)c2)ccc1O | 3.74 | – |
| CCOc1cc(C[C@H]2COC(=O)[C@@H]2Cc2ccc(O)c(OC)c2)ccc1OC | 4.71 | – |
| CCOc1cc(C[C@H]2C(=O)OC[C@@H]2Cc2ccc(OCC)c(OC)c2)ccc1O | 4.77 | – |
| CCCOc1cc(C[C@H]2C(=O)OC[C@@H]2Cc2ccc(OC)c(OCCC)c2)ccc1O | 13.6 | – |
| COc1ccc(C[C@H]2COC(=O)[C@@H]2Cc2ccc(O)c(OCCO)c2)cc1OC | 7.7 | – |
| CCOc1ccc(C[C@H]2COC(=O)[C@@H]2Cc2ccc(O)c(OC)c2)cc1OC | 0.49 | – |
| COc1ccc(C[C@H]2COC(=O)[C@@H]2Cc2ccc(O)c(OC(C)C)c2)cc1OC | 4.16 | – |
| CCCCOc1cc(C[C@H]2C(=O)OC[C@@H]2Cc2ccc(OC)c(OC)c2)ccc1O | 7.14 | – |
| CCCOc1cc(C[C@H]2C(=O)OC[C@@H]2Cc2ccc(OCC)c(OCCC)c2)ccc1O | 28.6 | – |
| CCOc1cc(C[C@H]2C(=O)OC[C@@H]2Cc2ccc(OCC)c(OCC)c2)ccc1O | 0.78 | Activity (Mus musculus [1]): Non-toxic; Activity (Mus musculus [2]): Non-toxic; inhibition (CAPAN-1): Active |
| CCCOc1cc(C[C@H]2C(=O)OC[C@@H]2Cc2ccc(OC)c(OCC)c2)ccc1O | 3.54 | – |
| CCOc1cc(C[C@H]2C(=O)OC[C@@H]2Cc2ccc(OC)c(OCC)c2)ccc1O | 0.66 | – |
